# The source made the active and inactive calls. The calls are words filed in the database; no cut-off is given here.
# Assays:
# [1] = Cmax in common marmoset at 40 mg/kg, po measured on day 1 by […] analysis; type: ADME, organism-based, Callithrix jacchus; set-up: dose 40 mg/kg, route oral; settings: in vivo
# Summary of the method: (§1)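 Six marmosets (25–64 months, 310–560 g) received one oral 40 mg/kg levofloxacin dose in banana milkshake. Two groups of three were bled at 0.5, 2 and 6 h or at 1, 4 and 8 h. Lithium-heparin plasma was stored at −70°C and assayed by LC-MS/MS-ESI against a spiked-plasma calibration curve (0.1–50 μg/ml). PK parameters were derived from the pooled profile.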
# [2] = Tmax in common marmoset at 40 mg/kg, po BID measured on day 7 by […] analysis; type: ADME, organism-based, Callithrix jacchus; set-up: dose 40 mg/kg, route oral; settings: in vivo
# Summary of the method: (§2)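 Oral levofloxacin, 40 mg/kg twice daily in banana milkshake for 7 consecutive days. Day-7 sampling: predose and 1, 4 and 8 h (group A, n=3); 0.5, 2, 6 and 12 h (group B, n=3). Lithium-heparin plasma was held at −70°C and quantified by LC-MS/MS-ESI against spiked-plasma standards (0.1–50 μg/ml). PK parameters were derived.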
# [3] = Cmax in Rhesus monkey at 15 mg/kg by […] analysis; type: ADME, organism-based, Macaca mulatta; set-up: dose 15 mg/kg; settings: in vivo
# Callithrix jacchus [4] = assay: AUC in common marmoset at 40 mg/kg, po measured on day 1 by […] analysis; type: ADME, organism-based, Plasma; set-up: dose 40 mg/kg, route oral; settings: in vivo; summary of the method: as §1
# [5] = Tmax in human at 500 mg, po QD measured on day 10 by […] analysis; type: ADME, organism-based; settings: in vivo
# [6] = Tmax in human at 500 mg, po by […] analysis; type: ADME, organism-based; settings: in vivo
# Rhesus monkey [7] = assay: AUC (0 to infinity) in Rhesus monkey at 15 mg/kg followed by 4 mg/kg in 12 hrs dosing interval by […] analysis; type: ADME, organism-based, Macaca mulatta, Plasma; set-up: dose 15 mg/kg, time infinity; settings: in vivo
# Rhesus monkey [8] = assay: AUC (0 to infinity) in Rhesus monkey at 15 mg/kg by […] analysis; type: ADME, organism-based, Macaca mulatta, Plasma; set-up: time infinity, dose 15 mg/kg; settings: in vivo
# [9] = Cmax in human at 500 mg, po by […] analysis; settings: in vivo
# [10] = Tmax in Rhesus monkey at 15 mg/kg by […] analysis; type: ADME, organism-based, Macaca mulatta; set-up: dose 15 mg/kg; settings: in vivo
# [11] = Cmax in common marmoset at 40 mg/kg, po BID measured on day 7 by […] analysis; type: ADME, organism-based, Callithrix jacchus; set-up: dose 40 mg/kg, route oral; settings: in vivo; summary of the method: as §2
# [12] = Half life in common marmoset at 40 mg/kg, po BID measured on day 7 by […] analysis; type: ADME, organism-based, Callithrix jacchus; set-up: dose 40 mg/kg, route oral; settings: in vivo; summary of the method: as §2
# [13] = Cmax in common marmoset at 40 mg/kg, po BID measured on day 1 by […] analysis; type: ADME, organism-based, Callithrix jacchus; set-up: dose 40 mg/kg, route oral; settings: in vivo
# Summary of the method: (§3)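 Marmosets were dosed orally with 40 mg/kg levofloxacin twice daily in banana milkshake for 7 days. On day 1, group A (n=3) was bled predose and at 1, 4 and 8 h, and group B (n=3) at 0.5, 2, 6 and 12 h. Heparinised plasma was stored at −70°C and measured by LC-MS/MS-ESI (calibration 0.1–50 μg/ml). PK parameters were calculated.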
# Callithrix jacchus [14] = assay: AUC in common marmoset at 40 mg/kg, po BID measured on day 7 by […] analysis; type: ADME, organism-based, Plasma; set-up: dose 40 mg/kg, route oral; settings: in vivo; summary of the method: as §2
# [15] = Half life in common marmoset at 40 mg/kg, po measured on day 1 by […] analysis; type: ADME, organism-based, Callithrix jacchus; set-up: dose 40 mg/kg, route oral; settings: in vivo; summary of the method: as §1
# [16] = Half life in Rhesus monkey at 15 mg/kg followed by 4 mg/kg in 12 hrs dosing interval by LS/MS/MS analysis; type: ADME, organism-based, Macaca mulatta; settings: in vivo
# [17] = Tmax in Rhesus monkey at 15 mg/kg followed by 4 mg/kg in 12 hrs dosing interval by […] analysis; type: ADME, organism-based, Macaca mulatta; settings: in vivo
# Francisella tularensis = assay: Antimicrobial activity against Francisella tularensis SCHU S4 infected in common marmoset assessed as survival of marmoset at 16.5 mg/kg BID for 10 days measured on day 24; type: functional, organism-based; set-up: dose 16.5 mg/kg
# [18] = Half life in Rhesus monkey at 15 mg/kg by LS/MS/MS analysis; type: ADME, organism-based, Macaca mulatta; set-up: dose 15 mg/kg; settings: in vivo
# [19] = Cmax in Rhesus monkey at 15 mg/kg followed by 4 mg/kg in 12 hrs dosing interval by […] analysis; type: ADME, organism-based, Macaca mulatta; set-up: dose 15 mg/kg; settings: in vivo
# [20] = Half life in human at 500 mg, po QD measured on day 10 by LS/MS/MS analysis; type: ADME, organism-based; settings: in vivo
# Homo sapiens [21] = assay: AUC (0 to infinity) in human at 500 mg, po by […] analysis; type: ADME, organism-based, Plasma; set-up: dose 500 mg, time infinity, route oral; settings: in vivo
# Callithrix jacchus [22] = assay: AUC in common marmoset at 40 mg/kg, po BID measured on day 1 by […] analysis; type: ADME, organism-based, Plasma; set-up: dose 40 mg/kg, route oral; settings: in vivo; summary of the method: as §3
# [23] = Cmax in human at 500 mg, po QD measured on day 10 by […] analysis; settings: in vivo
# [24] = Half life in common marmoset at 40 mg/kg, po BID measured on day 1 by […] analysis; type: ADME, organism-based, Callithrix jacchus; set-up: dose 40 mg/kg, route oral; settings: in vivo; summary of the method: as §3
# Homo sapiens [25] = assay: AUC (0 to infinity) in human at 500 mg, po QD measured on day 10 by […] analysis; type: ADME, organism-based, Plasma; set-up: dose 500 mg, route oral, time infinity; settings: in vivo
# [26] = Half life in human at 500 mg, po by LS/MS/MS analysis; type: ADME, organism-based; settings: in vivo
smiles,measurement,setting,value
C[C@H]1COc2c(N3CCN(C)CC3)c(F)cc3c(=O)c(C(=O)O)cn1c23.C[C@H]1COc2c(N3CCN(C)CC3)c(F)cc3c(=O)c(C(=O)O)cn1c23.O [LEVOFLOXACIN],Cmax,[1],18800 ng/mL
same,Tmax,[2],0.5 h
same,Cmax,[3],5100 ng/mL
same,AUC,Callithrix jacchus [4],112.4 µg/mL/h
same,Tmax,[5],1.1 h
same,Tmax,[6],1.5 h
same,AUC,Rhesus monkey [7],33400 ng·h/mL
same,AUC,Rhesus monkey [8],21300 ng·h/mL
same,Cmax,[9],8500 ng/mL
same,Tmax,[10],1.5 h
same,Cmax,[11],20900 ng/mL
same,half-life,[12],2.3 h
same,Cmax,[13],16500 ng/mL
same,AUC,Callithrix jacchus [14],81.4 µg/mL/h
same,half-life,[15],3.9 h
same,half-life,[16],3.4 h
same,Tmax,[17],2.2 h
same,Activity,Francisella tularensis,Active
same,half-life,[18],2 h
same,Cmax,[19],5300 ng/mL
same,half-life,[20],7.6 h
same,AUC,Homo sapiens [21],56300 ng·h/mL
same,AUC,Callithrix jacchus [22],63.6 µg/mL/h
same,Cmax,[23],5700 ng/mL
same,half-life,[24],2.4 h
same,AUC,Homo sapiens [25],47500 ng·h/mL
same,half-life,[26],6.4 h
